Results on three molecules are retold here after PubChem BioAssay AID623954 (The Scripps Research Institute Molecular Screening Center, 2012).

Active and inactive are the calls of the source.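 Rule for the calls: active = recombinant frequency cut at least fourfold versus the solvent-only control; inactive = reduction in recombinant frequency below fourfold.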

The subject of the assay is E. coli recBCD-deletion with H. pylori AddAB/RecA, Hfr recombination, colony count. Put plainly: Hfr recombinant frequency reduction – colony formation, p(addAB), p(recA), 100 µM, counter-screen for AddAB inhibitor project, late-stage follow-up (AID 623954). As to conditions: at 100 µM; hits give high values. The gist of the method:
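Test system – ΔrecBCD E. coli with H. pylori AddAB/RecA plasmids · Measured by – differential plating counting His+ StrR recombinant colonies · Reagent – HfrH E. coli donor mixed 1:10 with recipient · Dosing – single dose of 100 µM compound · Read-out – fold drop in recombinant frequency relative to DMSO · Controls – DMSO-treated culture · Repeats – duplicate experiments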
In general terms: Counterscreens check selectivity or assay interference.
Regarding `CNC(=O)c1c(NC(=O)c2nc(SCc3ccccc3)ncc2Cl)sc2c1CCCC2`, the fold reduction of recombinant frequency is 2 (inactive).
As to `N#Cc1c(NC(=O)c2ccc([N+](=O)[O-])o2)sc2c1CCC2`, the fold reduction of recombinant frequency was 20.
The figure for `CCn1cc(C(=O)O)c(=O)c2cc(F)c(N3CCN(C(=S)Nc4cccc(C(F)(F)F)c4)CC3)cc21` is 8.
